Usually AUC stands for the area under the concentration-time curve, a measure of exposure. As usually defined, the Cmax is the maximum level reached in the sampled fluid or tissue. Broadly, the clearance is a measure of how efficiently the substance is removed, as volume per time. Read a low clearance as inefficient removal. For orientation: bioavailability means the share of a dose that reaches the circulation, judged against a reference dose that is usually intravenous. High values mean much systemic uptake, low ones little systemic uptake. What is called solubility is the concentration that dissolves in the medium under given conditions. For orientation: half-life means the time in which the quantity being followed falls by half. A high value points to slow loss.

Values after ≈ are worked out from the molar mass of the structure shown.

From ChEMBL document CHEMBL2331109, “Inhibitors of human immunodeficiency virus type 1 (HIV-1) attachment. 12. Structure-activity relationships associated with 4-fluoro-6-azaindole derivatives leading to the identification of 1-(4-benzoylpiperazin-1-yl)-2-(4-fluoro-7-[1,2,3]triazol-1-yl-1h-pyrrolo[2,3-c]pyridin-3-yl)ethane-1,2-dione …” (J Med Chem, 2013) come the findings set out here.

The nature of data set [1]: Clearance in human liver microsomes. Type of data set: ADME, Microsome. Conditions: read-out: CLH. (In general: Liver microsomes are vesicles of endoplasmic reticulum, rich in cytochrome P450 enzymes.)
Data set [2] relates to Rattus norvegicus. Kind of data set: (§1) AUC in rat at 5 mg/kg, po at 24 hrs. Details: time < 24 hr, dose 5 mg/kg, route oral; call rule not given here. Conditions: in vivo, 24 h. It counts as ADME, organism-based, Plasma.
Data set [3] deals with Rattus norvegicus. Kind of data set: (§2) Oral bioavailability in rat at 5 mg/kg. Type of data set: ADME, organism-based. Conditions: in vivo.
Data set [4] in a line: Volume of distribution at steady state in iv dosed rat. Type of data set: ADME, organism-based. To be noted: in vivo, read-out: Vdss. An outline of the steps: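 Rats dosed intravenously in PEG 400/ethanol (90:10 v/v); steady-state volume of distribution taken from the iv plasma profile.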
Data set [5] can be described thus: Cmax in rat at 5 mg/kg, po. Type of data set: ADME, organism-based. Details: dose 5 mg/kg, route oral. Conditions: in vivo.
Data set [6] in a line: as §1. Type of data set: ADME, organism-based, Plasma. Also noted: time < 24 hr, dose 5 mg/kg, route oral. To be noted: plasma.
Data set [7] in a line: Clearance in iv dosed rat. It counts as ADME, organism-based. Conditions: in vivo.
Data set [8] can be described thus: as §2. Type of data set: ADME, organism-based. To be noted: in vivo.
Data set [9] can be described thus: Oral bioavailability in human at 200 mg administered as capsule formulation. It counts as ADME, organism-based. To be noted: in vivo. The method, boiled down: (§3)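 Healthy subjects given 200 mg as a spray-dried capsule, fasted, with plasma sampled 0–96 h. Bioavailability is relative to a 20 mg oral solution, based on dose-normalized AUC(INF).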
Data set [10] in a line: Aqueous solubility of the compound. It counts as physicochemical. Conditions: buffer.
Data set [11] can be described thus: Half life in human at 20 mg, po administered as solution measured between 2 and 12 hrs post-dosing. Type of data set: ADME, organism-based. To be noted: in vivo.
The next data set has as its system Plasma. Kind of data set: Plasma concentration in human at 20 mg, po administered as solution measured after 16 hrs. It counts as ADME, organism-based. Conditions: in vivo, BLD = below limit of detection.
Data set [12] can be described thus: Drug absorption in human colon at 200 mg, po measured between 12 to 96 hrs. To be noted: in vivo. It counts as ADME, organism-based. An outline of the steps: as §3

On to `CNC(=O)c1ncc(F)c2c(C(=O)C(=O)N3CCN(C(=O)c4ccccc4)CC3)c[nH]c12`, for which the CLint scaled in data set [1] is < 21 mL/min/kg. This molecule also registered an AUC in the data set with Rattus norvegicus [2] of 1.5 µM·h. In addition, the F with Rattus norvegicus [3] was 63%. The Vd in data set [4] came to 0.74 L/kg. For the same molecule, the Cmax in [5] worked out at 326 nM.
In the case of `NC(=O)c1ncc(F)c2c(C(=O)C(=O)N3CCN(C(=O)c4ccccc4)CC3)c[nH]c12`, the CLint scaled in data set [1] was < 21 mL/min/kg. In the data set with Rattus norvegicus [2], this molecule returned an AUC of 2.6 µM·h. For the same molecule, the F with Rattus norvegicus [3] worked out at 68%. The Vd in [4] is 1.4 L/kg. The same molecule yielded a Cmax in data set [5] of 603 nM.
Turning to `O=C(C(=O)N1CCN(C(=O)c2ccccc2)CC1)c1c[nH]c2c(-c3cnco3)ncc(F)c12`, the CLint scaled in [1] was < 21 mL/min/kg. Further, the AUC at 24 h in [6] was 12 µM·h. Besides, in data set [7], the clearance was determined as 1.4 mL/min/kg. The bioavailability in [8] stood at 20%. In addition, in [4], the Vd is 0.14 L/kg. In data set [5], the highest level (Cmax) was 1290 nM.
Take `O=C(C(=O)N1CCN(C(=O)c2ccccc2)CC1)c1c[nH]c2c(-c3cnccn3)ncc(F)c12`: the CLint scaled in data set [1] was ≤ 29 mL/min/kg.
Regarding `O=C(C(=O)N1CCN(C(=O)c2ccccc2)CC1)c1c[nH]c2c(-c3cc[nH]n3)ncc(F)c12`, the CLint scaled in data set [1] is < 21 mL/min/kg. The molecule also showed an AUC in the data set on Rattus norvegicus [2] of 12.5 µM·h. This molecule registered a F in the data set with Rattus norvegicus [3] of 33%. The Vd in [4] was found to be 0.25 L/kg. Besides, the highest level in [5] (Cmax) was 1400 nM.
Take `NC(=O)c1cc(-c2ncc(F)c3c(C(=O)C(=O)N4CCN(C(=O)c5ccccc5)CC4)c[nH]c23)n[nH]1`: in data set [1], the CLint scaled was ≤ 29 mL/min/kg.
For the molecule `CNC(=O)c1cc(-c2ncc(F)c3c(C(=O)C(=O)N4CCN(C(=O)c5ccccc5)CC4)c[nH]c23)n[nH]1`, the CLint scaled in data set [1] is ≤ 29 mL/min/kg.
The same measure, in the same setting: the same measure for `O=C(NCCN1CCOCC1)c1cc(-c2ncc(F)c3c(C(=O)C(=O)N4CCN(C(=O)c5ccccc5)CC4)c[nH]c23)n[nH]1`: > 29 mL/min/kg; for `CN(C)C(=O)c1cc(-c2ncc(F)c3c(C(=O)C(=O)N4CCN(C(=O)c5ccccc5)CC4)c[nH]c23)n[nH]1`: < 21 mL/min/kg.
As to `O=C(C(=O)N1CCN(C(=O)c2ccccc2)CC1)c1c[nH]c2c(-n3cncn3)ncc(F)c12`, the CLint scaled in data set [1] was < 21 mL/min/kg. This molecule displayed a F with Rattus norvegicus [3] of 95%. The Vd in data set [4] turned out to be 0.26 L/kg. The molecule further showed a Cmax in data set [5] of 8760 nM.
In the case of `Cc1ncn(-c2ncc(F)c3c(C(=O)C(=O)N4CCN(C(=O)c5ccccc5)CC4)c[nH]c23)n1`, in [1], the CLint scaled is < 21 mL/min/kg. For the same molecule, the AUC with Rattus norvegicus [2] was 160 µM·h. Further, the F in the data set on Rattus norvegicus [3] came out at 77%. For the same molecule, the Vd in data set [4] came to 0.18 L/kg.
For `Cc1ccn(-c2ncc(F)c3c(C(=O)C(=O)N4CCN(C(=O)c5ccccc5)CC4)c[nH]c23)n1`, the CLint scaled in [1] is < 21 mL/min/kg. The molecule further gave an AUC in the data set on Rattus norvegicus [2] of 2.1 µM·h. The molecule further had a F in the data set with Rattus norvegicus [3] of 61%. Besides, the Vd in data set [4] turned out to be 0.6 L/kg. The molecule also displayed a Cmax in data set [5] of 498 nM.
For `O=C(C(=O)N1CCN(C(=O)c2ccccc2)CC1)c1c[nH]c2c(-n3ccnn3)ncc(F)c12`, the CLint scaled in data set [1] is < 21 mL/min/kg. Further, in data set [6], the AUC at 24 h is 86 µM·h. Also, the values for the bioavailability in [9] and in data set [8] were 30% and 64%, respectively. The same molecule yielded a solubility in data set [10] of 7 µg/mL (≈ 15.6 µM). The Cmax in data set [5] was 9480 nM. In addition, the half-life in data set [11] is 1.4 h. The Cp entry in the data set with Plasma is recorded as “BLD”. For the same molecule, the Drug absorption result in data set [12] was “Active”.
Take `COc1ncc(OC)c2c(C(=O)C(=O)N3CCN(C(=O)c4ccccc4)CC3)c[nH]c12`: the AUC at 24 h in data set [6] was 6.3 µM·h. In addition, the Vd in data set [4] turned out to be 1.1 L/kg. Moreover, in data set [5], the Cmax came to 1890 nM.
